In brackets after ≈: the same amount, converted by molar mass.
Tests used:
[1] = molecular target: Diacylglycerol O-acyltransferase 1 (Homo sapiens) (UniProt O75907); assay: Inhibition of human DGAT1 assessed as conversion of [14C]-oleoyl-CoA to [14C]-triglyceride at 1 uM after 10 mins by scintillation counting
Mus musculus = assay: Antiobesity activity in Swiss mouse assessed as reduction in plasma triglyceride level at 3 mg/kg, po measured after 4 hrs by fat tolerance test; assay type: functional; design: scale not given: the % may be the effect or the level left
Outline: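 Fasted Swiss mice (4-5 weeks, 25-30 g) gavaged with test compound at 3 mg/kg as a suspension in 0.5% CMC with Tween 80, or with vehicle. Olive oil bolus (10 ml/kg) given 1 h later. Plasma TG measured by kit at 1, 2, 3 and 4 h. AUC0-4h expressed relative to vehicle (100%). Mean ± SEM, n = 8.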

[2] = Aqueous solubility of the compound at pH 7.4 after 24 hrs; assay type: physicochemical; settings: aqueous medium

Diacylglycerol O-acyltransferase 1 (Homo sapiens), sequence (O75907 whole entry, looked up): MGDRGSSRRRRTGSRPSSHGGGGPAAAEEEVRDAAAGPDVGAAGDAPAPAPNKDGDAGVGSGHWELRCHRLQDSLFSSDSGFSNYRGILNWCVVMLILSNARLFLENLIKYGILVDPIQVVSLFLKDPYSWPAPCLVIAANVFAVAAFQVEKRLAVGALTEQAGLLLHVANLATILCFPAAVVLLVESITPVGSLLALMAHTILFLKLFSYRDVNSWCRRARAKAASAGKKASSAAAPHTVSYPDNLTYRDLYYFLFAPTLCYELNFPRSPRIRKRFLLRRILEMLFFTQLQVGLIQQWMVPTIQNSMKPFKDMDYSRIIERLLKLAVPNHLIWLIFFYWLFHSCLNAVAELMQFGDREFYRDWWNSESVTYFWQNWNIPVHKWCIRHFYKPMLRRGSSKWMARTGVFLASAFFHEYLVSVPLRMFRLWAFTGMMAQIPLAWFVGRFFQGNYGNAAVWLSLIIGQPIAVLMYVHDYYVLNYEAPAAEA

Row | Structure (SMILES) | inhibition [1] [%] | Activity (Mus musculus) [%] | solubility at 24 h [2] [µg/mL]
1 | CC(C)[C@H](NC(=O)c1cc(-c2ccc(NC(=O)Nc3cccc(Cl)c3)cc2)no1)C(=O)O | 84 |  | 
2 | CC(C)[C@H](NC(=O)c1nc(-c2ccc(NC(=O)Nc3ccc(Cl)cc3)cc2)no1)C(=O)O | 40 |  | 
3 | CC(C)[C@H](NC(=O)c1cc(-c2ccc(NC(=O)Nc3ccc(F)cc3F)cc2)no1)C(=O)O | 85 |  | 
4 | CC(C)[C@H](NC(=O)c1ncc(-c2ccc(NC(=O)Nc3cccc(Cl)c3)cc2)o1)C(=O)O | 72 |  | 
5 | COc1ccc(NC(=O)Nc2ccc(-c3cc(C(=O)N[C@H](C(=O)O)C(C)C)on3)cc2)cc1 |  | 90 | 430 (≈ 950 µM)
6 | CC(C)[C@H](NC(=O)c1nc(-c2ccc(NC(=O)Nc3ccccc3Cl)cc2)no1)C(=O)O | 62 |  | 
7 | Cc1ccc(NC(=O)Nc2ccc(-c3cnc(C(=O)N[C@H](C(=O)O)C(C)C)o3)cc2)cc1C | 69 |  | 
8 | CC(C)[C@H](NC(=O)c1nc(-c2ccc(NC(=O)Nc3ccc(F)cc3)cc2)no1)C(=O)O | 61 |  | 
9 | Cc1ccc(NC(=O)Nc2ccc(-c3cc(C(=O)N[C@H](C(=O)O)C(C)C)on3)cc2)cc1C | 83 |  | 
10 | CC(C)[C@H](NC(=O)c1cc(-c2ccc(NC(=O)Nc3ccc(Cl)cc3F)cc2)no1)C(=O)O | 90 |  | 
11 | CC(C)[C@H](NC(=O)c1cc(-c2ccc(OCc3ccc(F)cc3)cc2)no1)C(=O)O | 18 |  | 
12 | CC(C)[C@H](NC(=O)c1cc(-c2ccc(NC(=O)Nc3ccccc3Cl)cc2)no1)C(=O)O | 90 |  | 
13 | CC(C)[C@H](NC(=O)c1cc(-c2ccc(NC(=O)Nc3cccc(C(F)(F)F)c3)cc2)no1)C(=O)O | 85 |  | 
14 | Cc1ccc(NC(=O)Nc2ccc(-c3cc(C(=O)N[C@H](C(=O)O)C(C)C)on3)cc2)cc1 | 80 | 79 | 380 (≈ 871 µM)
15 | CC(C)[C@H](NC(=O)c1cc(-c2ccc(NC(=O)[C@H](O)c3ccccc3)cc2)no1)C(=O)O | 59 |  | 
16 | CC(C)[C@H](NC(=O)c1ncc(-c2ccc(NC(=O)Nc3ccccc3Cl)cc2)o1)C(=O)O | 80 |  | 
17 | Cc1ccccc1S(=O)(=O)NC(=O)Nc1ccc(-c2cc(C(=O)N[C@H](C(=O)O)C(C)C)on2)cc1 | 26 |  | 

Row | Structure (SMILES) | inhibition [1] [%] | Activity (Mus musculus) [%] | solubility at 24 h [2] [µg/mL]
18 | CC(C)[C@H](NC(=O)c1cc(-c2ccc(NC(=O)c3ccc(F)cc3)cc2)no1)C(=O)O | 44 |  | 
19 | CC(C)[C@H](NC(=O)c1ncc(-c2ccc(NC(=O)Nc3ccc(Cl)cc3Oc3ccccc3)cc2)o1)C(=O)O | 91 |  | 
20 | CC(C)[C@H](NC(=O)c1cc(-c2ccc(NS(=O)(=O)c3c(F)cccc3F)cc2)no1)C(=O)O | 23 |  | 
21 | CC(C)[C@H](NC(=O)c1cc(-c2ccc(NC(=O)Nc3ccc(Cl)cc3)cc2)no1)C(=O)O | 84 |  | 
22 | CC(C)[C@H](NC(=O)c1nc(-c2ccc(NC(=O)Nc3cccc(Cl)c3)cc2)no1)C(=O)O | 71 |  | 
23 | CC(C)[C@H](NC(=O)c1cc(-c2ccc(Nc3nc4ccc(F)cc4s3)cc2)no1)C(=O)O |  | 29 | 60 (≈ 132 µM)
24 | CC(C)[C@H](NC(=O)c1ncc(-c2ccc(NC(=O)Nc3cccc(C(F)(F)F)c3)cc2)o1)C(=O)O | 75 |  | 
25 | CC(C)[C@H](NC(=O)c1cc(-c2ccc(NC(=O)Nc3ccc(F)cc3)cc2)no1)C(=O)O | 78 |  | 
26 | CC(C)[C@H](NC(=O)c1nc(-c2ccc(NC(=O)Nc3cccc(C(F)(F)F)c3)cc2)no1)C(=O)O | 48 |  | 
27 | CC(C)[C@H](NC(=O)c1cc(-c2ccc(NC(=S)Nc3ccccc3F)cc2)no1)C(=O)O | 72 |  | 
28 | Cc1ccc(NC(=O)Nc2ccc(-c3noc(C(=O)N[C@H](C(=O)O)C(C)C)n3)cc2)cc1 | 61 |  | 
29 | CC(C)[C@H](NC(=O)c1ncc(-c2ccc(NC(=O)Nc3ccc(Cl)cc3F)cc2)o1)C(=O)O | 70 |  | 
30 | CC(C)[C@H](NC(=O)c1ccc(-c2ccc(Nc3nc4ccc(F)cc4s3)cc2)cc1)C(=O)O |  | 84 | 10 (≈ 21.6 µM)
31 | CC(C)[C@H](NC(=O)c1cc(-c2ccc(NC(=O)C(=O)Nc3cccc(C(F)(F)F)c3)cc2)no1)C(=O)O | 16 |  | 
32 | CC(C)[C@H](NC(=O)c1nc(-c2ccc(NC(=O)Nc3ccc(F)cc3F)cc2)no1)C(=O)O | 75 |  | 
33 | CC(C)[C@H](NC(=O)c1ncc(-c2ccc(NC(=O)Nc3ccc(Cl)cc3)cc2)o1)C(=O)O | 59 |  | 
34 | CC(C)[C@H](NC(=O)c1cc(-c2ccc(NC(=O)Nc3ccc(Cl)cc3Oc3ccccc3)cc2)no1)C(=O)O | 91 | 35 | 140 (≈ 255 µM)
